{"source": "ChEMBL document CHEMBL3286341", "about": "“Novel, potent and selective 17β-hydroxysteroid dehydrogenase type 2 inhibitors as potential therapeutics for osteoporosis with dual human and mouse activities” (Eur J Med Chem, 2014)", "key": {"Homo sapiens": {"species": "Homo sapiens", "test": "Selectivity factor, ratio of IC50 for human placental 17beta-HSD1 cytosolic fraction to IC50 for placental 17beta-HSD2 microsomal fraction", "method_in_brief": "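Selectivity factor calculated as IC50(h17β-HSD1)/IC50(h17β-HSD2), both IC50 values taken from the placental cytosolic and microsomal radiolabel HPLC assays.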"}, "[1]": {"biological_target": "T1, 17-beta-hydroxysteroid dehydrogenase type 1 (Homo sapiens, UniProt P14061)", "T1 sequence (P14061 whole entry)": "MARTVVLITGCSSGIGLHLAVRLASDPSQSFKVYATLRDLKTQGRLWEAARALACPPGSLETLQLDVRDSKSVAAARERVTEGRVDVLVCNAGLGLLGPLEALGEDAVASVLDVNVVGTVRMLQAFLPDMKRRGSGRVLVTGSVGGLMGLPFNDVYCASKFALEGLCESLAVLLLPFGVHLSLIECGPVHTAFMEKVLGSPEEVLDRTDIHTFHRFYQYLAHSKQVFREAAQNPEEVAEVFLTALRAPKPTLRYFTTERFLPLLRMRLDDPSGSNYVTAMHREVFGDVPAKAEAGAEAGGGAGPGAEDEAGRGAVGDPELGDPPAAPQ", "test": "Inhibition of human placental 17beta-HSD1 cytosolic fraction using tritiated estrone as substrate assessed as formation of estradiol by HPLC analysis", "method_in_brief": "(§1)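 Cytosolic fraction from placenta served as the enzyme source, incubated with tritiated E1 (500 nM final), NADH cofactor and test compound. E1 and E2 were separated by HPLC and the labeled species quantified. Mean of three determinations.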"}, "[2]": {"biological_target": "T2, 17-beta-hydroxysteroid dehydrogenase type 2 (Homo sapiens, UniProt P37059)", "T2 sequence (P37059 whole entry)": "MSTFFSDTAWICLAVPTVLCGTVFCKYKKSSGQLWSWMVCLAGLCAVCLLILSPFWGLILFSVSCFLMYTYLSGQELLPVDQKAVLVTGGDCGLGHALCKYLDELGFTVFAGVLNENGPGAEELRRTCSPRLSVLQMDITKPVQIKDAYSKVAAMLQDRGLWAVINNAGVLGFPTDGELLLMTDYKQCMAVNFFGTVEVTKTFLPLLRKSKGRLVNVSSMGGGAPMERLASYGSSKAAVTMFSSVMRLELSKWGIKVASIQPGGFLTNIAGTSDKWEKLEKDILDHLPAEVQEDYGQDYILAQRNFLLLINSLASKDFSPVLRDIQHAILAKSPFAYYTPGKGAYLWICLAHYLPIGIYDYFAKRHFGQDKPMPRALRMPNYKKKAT", "test": "Inhibition of human placental 17beta-HSD2 microsomal fraction using tritiated estradiol as substrate assessed as formation of estrone by HPLC analysis", "method_in_brief": "(§2)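 Placental microsomes were incubated with tritiated E2 (500 nM final) plus NAD⁺ cofactor and test compound. Labeled E2 and E1 were separated by HPLC and quantified. Mean of three determinations, standard deviation below 20%.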"}, "[3]": {"biological_target": "T3, Estradiol 17-beta-dehydrogenase 2 (Mus musculus) (UniProt P51658)", "T3 sequence (whole entry)": "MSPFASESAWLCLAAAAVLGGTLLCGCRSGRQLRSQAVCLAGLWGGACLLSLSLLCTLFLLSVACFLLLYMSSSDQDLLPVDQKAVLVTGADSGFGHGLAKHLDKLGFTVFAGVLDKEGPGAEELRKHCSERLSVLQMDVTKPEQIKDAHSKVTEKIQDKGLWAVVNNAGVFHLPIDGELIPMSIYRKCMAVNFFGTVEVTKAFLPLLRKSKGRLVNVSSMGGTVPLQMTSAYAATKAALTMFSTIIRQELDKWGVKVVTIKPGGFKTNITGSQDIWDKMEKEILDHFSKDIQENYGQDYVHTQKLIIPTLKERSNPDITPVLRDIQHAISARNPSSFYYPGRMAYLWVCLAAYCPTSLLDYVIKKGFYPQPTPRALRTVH", "test": "Inhibition of mouse liver 17beta-HSD2 microsomal fraction using tritiated estradiol as substrate assessed as formation of estrone at 1 uM by HPLC analysis relative to control", "method_in_brief": "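Mouse liver microsomes were used, following the same procedure as the human type 2 assay: tritiated E2 at 500 nM with NAD⁺, and E1 formation quantified after HPLC separation.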"}, "[4]": {"biological_target": "T4, 17-beta-hydroxysteroid dehydrogenase type 1 (Homo sapiens) (UniProt P14061)", "T4 sequence (whole entry)": "T1 sequence (P14061 whole entry)", "test": "Inhibition of human placental 17beta-HSD1 cytosolic fraction using tritiated estrone as substrate assessed as formation of estradiol at 1 uM by HPLC analysis relative to control", "method_in_brief": "as §1"}, "[5]": {"biological_target": "T5, 17-beta-hydroxysteroid dehydrogenase type 2 (Homo sapiens) (UniProt P37059)", "T5 sequence (whole entry)": "T2 sequence (P37059 whole entry)", "test": "Inhibition of human placental 17beta-HSD2 microsomal fraction using tritiated estradiol as substrate assessed as formation of estrone at 1 uM by HPLC analysis relative to control", "method_in_brief": "as §2"}, "[6]": {"biological_target": "Estrogen receptor beta (Homo sapiens) (UniProt Q92731)", "sequence (Q92731 whole entry)": "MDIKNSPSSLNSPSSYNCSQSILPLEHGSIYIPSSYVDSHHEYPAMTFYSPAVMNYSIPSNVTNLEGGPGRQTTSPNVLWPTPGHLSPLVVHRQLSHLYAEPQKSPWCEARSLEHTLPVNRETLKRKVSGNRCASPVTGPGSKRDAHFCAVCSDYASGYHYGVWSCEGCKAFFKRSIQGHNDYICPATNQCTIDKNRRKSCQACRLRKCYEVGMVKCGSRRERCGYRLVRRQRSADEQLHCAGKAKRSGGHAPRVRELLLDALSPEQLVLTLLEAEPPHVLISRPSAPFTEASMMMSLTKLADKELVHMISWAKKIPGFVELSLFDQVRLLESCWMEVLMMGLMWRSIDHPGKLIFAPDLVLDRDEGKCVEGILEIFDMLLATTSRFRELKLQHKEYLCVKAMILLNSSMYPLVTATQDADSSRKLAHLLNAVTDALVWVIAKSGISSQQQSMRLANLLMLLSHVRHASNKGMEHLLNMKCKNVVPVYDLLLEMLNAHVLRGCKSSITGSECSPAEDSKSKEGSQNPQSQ", "test": "Displacement of [3H]-estradiol from recombinant human estrogen receptor-beta by liquid scintillation counting analysis relative to estradiol", "method_in_brief": "(§3)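 Competitive binding with [³H]-E2; compounds in DMSO at 5% final. Non-specific binding was set with unlabeled E2 at 100-fold the tracer: 300 nM for ERα, 1000 nM for ERβ. Bound complexes were captured on hydroxyapatite and counted by liquid scintillation. Concentrations displacing 50% were read from sigmoidal curves, with E2 run in each experiment. RBA[%] = IC50(E2)/IC50(compound) × 100.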"}, "[7]": {"biological_target": "T6, Estrogen receptor (Homo sapiens) (UniProt P03372)", "T6 sequence (whole entry)": "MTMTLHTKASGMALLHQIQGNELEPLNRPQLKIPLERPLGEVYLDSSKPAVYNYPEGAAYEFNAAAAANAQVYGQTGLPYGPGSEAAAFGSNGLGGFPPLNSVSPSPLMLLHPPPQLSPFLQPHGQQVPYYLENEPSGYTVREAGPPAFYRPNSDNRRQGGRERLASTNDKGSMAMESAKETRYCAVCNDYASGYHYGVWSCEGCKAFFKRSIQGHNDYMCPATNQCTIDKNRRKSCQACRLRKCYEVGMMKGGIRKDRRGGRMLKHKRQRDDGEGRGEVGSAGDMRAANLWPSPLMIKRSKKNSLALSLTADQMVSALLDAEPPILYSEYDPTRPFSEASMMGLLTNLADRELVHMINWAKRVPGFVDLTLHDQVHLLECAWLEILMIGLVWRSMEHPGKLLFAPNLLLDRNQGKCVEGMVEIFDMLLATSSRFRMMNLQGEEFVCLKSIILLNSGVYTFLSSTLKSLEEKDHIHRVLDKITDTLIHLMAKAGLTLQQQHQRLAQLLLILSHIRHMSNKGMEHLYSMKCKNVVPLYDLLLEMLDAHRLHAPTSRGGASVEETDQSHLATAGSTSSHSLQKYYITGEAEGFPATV", "test": "Displacement of [3H]-estradiol from recombinant human estrogen receptor-alpha by liquid scintillation counting analysis relative to estradiol", "method_in_brief": "as §3"}}, "note": "Activity calls are given as the source filed them. No cut-off for these calls is given here."}
{"molecule": "CC(C)(C(=O)c1ccc(-c2cccc(O)c2)s1)c1cccc(O)c1", "values": [{"measurement": "Ratio IC50", "setting": "Homo sapiens", "value": 1}, {"measurement": "IC50", "setting": "[1]", "value": 336, "unit": "nM"}, {"measurement": "IC50", "setting": "[2]", "value": 357, "unit": "nM"}, {"measurement": "inhibition", "setting": "[3]", "value": 42, "unit": "%"}, {"measurement": "inhibition", "setting": "[4]", "value": 54, "unit": "%"}, {"measurement": "inhibition", "setting": "[5]", "value": 73, "unit": "%"}]}
{"molecule": "O=C(Cc1cccc(O)c1)c1ccc(-c2cccc(O)c2)s1", "values": [{"measurement": "inhibition", "setting": "[3]", "value": "inactive"}, {"measurement": "inhibition", "setting": "[4]", "value": 43, "unit": "%"}, {"measurement": "inhibition", "setting": "[5]", "value": 37, "unit": "%"}]}
{"molecule": "COc1cccc(CN(C)C(=O)c2ccc(-c3cccc(OC)c3)s2)c1", "values": [{"measurement": "Ratio IC50", "setting": "Homo sapiens", "value": "> 250"}, {"measurement": "IC50", "setting": "[1]", "value": "> 10000", "unit": "nM"}, {"measurement": "inhibition", "setting": "[3]", "value": 26, "unit": "%"}, {"measurement": "inhibition", "setting": "[4]", "value": "inactive"}]}
{"molecule": "COc1cccc(-c2ccc(C(=O)N(C)Cc3cccc(O)c3)s2)c1F", "values": [{"measurement": "Ratio IC50", "setting": "Homo sapiens", "value": 73}, {"measurement": "inhibition", "setting": "[4]", "value": "inactive"}]}
{"molecule": "Oc1cccc(-c2cc(-c3cccc(O)c3)c(-c3cccc(O)c3)s2)c1", "values": [{"measurement": "Ratio IC50", "setting": "Homo sapiens", "value": 2}, {"measurement": "RBA", "setting": "[6]", "value": "< 0.1", "unit": "%"}, {"measurement": "inhibition", "setting": "[3]", "value": "inactive"}, {"measurement": "RBA", "setting": "[7]", "value": "< 0.1", "unit": "%"}]}
{"molecule": "COc1cccc(CC(=O)c2ccc(-c3cccc(OC)c3)s2)c1", "values": [{"measurement": "inhibition", "setting": "[3]", "value": 12, "unit": "%"}, {"measurement": "inhibition", "setting": "[4]", "value": "inactive"}, {"measurement": "inhibition", "setting": "[5]", "value": 17, "unit": "%"}]}
{"molecule": "CN(Cc1cccc(O)c1)C(=O)c1ccc(-c2cccc(O)c2)s1", "values": [{"measurement": "Ratio IC50", "setting": "Homo sapiens", "value": 14}, {"measurement": "inhibition", "setting": "[3]", "value": 16, "unit": "%"}]}
{"molecule": "COc1cccc(-c2csc(C(=O)N(C)c3cccc(OC)c3)c2)c1", "values": [{"measurement": "RBA", "setting": "[6]", "value": "< 0.1", "unit": "%"}, {"measurement": "RBA", "setting": "[7]", "value": "< 0.1", "unit": "%"}]}
{"molecule": "CN(C(=O)c1cc(-c2cccc(O)c2)sc1-c1cccc(O)c1)c1cccc(O)c1", "values": [{"measurement": "Ratio IC50", "setting": "Homo sapiens", "value": 7}, {"measurement": "IC50", "setting": "[1]", "value": 2490, "unit": "nM"}, {"measurement": "IC50", "setting": "[2]", "value": 362, "unit": "nM"}, {"measurement": "inhibition", "setting": "[3]", "value": 42, "unit": "%"}, {"measurement": "inhibition", "setting": "[4]", "value": 29, "unit": "%"}, {"measurement": "inhibition", "setting": "[5]", "value": 74, "unit": "%"}]}
{"molecule": "Cc1cc(-c2cccc(O)c2)sc1-c1cccc(O)c1", "values": [{"measurement": "Ratio IC50", "setting": "Homo sapiens", "value": 2}, {"measurement": "inhibition", "setting": "[3]", "value": "inactive"}]}
